Data set [1] has as its target DNA gyrase subunit B (Mycobacterium smegmatis) (UniProt P0C559). Kind of data set: Inhibition of Mycobacterium smegmatis GyrB by ATPase assay. The note with it: Mycolicibacterium smegmatis.
The test system of data set [2] is Mycobacterium tuberculosis. As to the kind of experiment: Antimicrobial activity against Mycobacterium tuberculosis H37Rv ATCC 27294 after 28 days by alamar blue assay. The format is functional. The following applies: H37Rv ATCC 27294, 672 h. (Resazurin is reduced to fluorescent resorufin, in cell work by metabolically active cells.)
The test system of the next data set is Escherichia coli. As to the kind of experiment: Inhibition of Escherichia coli DNA gyrase assessed as inhibition of DNA supercoiling.
The nature of data set [3]: Cytotoxicity against mouse RAW264.7 cells assessed as inhibition of cell growth at 50 uM after 72 hrs by MTT assay. The format is cell-based. In short, it runs like this: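 RAW 264.7 mouse macrophages exposed to compound at 50 µM for 72 h. Viability read by MTT conversion to formazan, reported as percent inhibition.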
(In general: Formazan colour is commonly taken as a measure of viable cells.)

The target in data set [4] is DNA gyrase (Pseudomonas aeruginosa) (UniProt P48372+Q9I7C2). As to the kind of experiment: Inhibition of Pseudomonas aeruginosa DNA gyrase assessed as inhibition of DNA supercoiling. The format is protein-complex assay.
In data set [5] the target is DNA gyrase subunit A/DNA gyrase subunit B (Mycobacterium tuberculosis (strain ATCC 25618 / H37Rv), UniProt P9WG45+P9WG47). Kind of data set: Inhibition of Mycobacterium tuberculosis DNA gyrase assessed as inhibition of DNA supercoiling after 30 mins by electrophoresis.
The target in data set [6] is DNA gyrase (Staphylococcus aureus) (UniProt P0A0K8+P20831). As to the kind of experiment: Inhibition of Staphylococcus aureus DNA gyrase assessed as inhibition of DNA supercoiling. The format is protein-complex assay.
Data set [7] concerns Mycobacterium tuberculosis. Kind of data set: Inhibition of Mycobacterium tuberculosis DNA topoisomerase 1 assessed as DNA relaxation at 50 uM.

In brackets after ≈: the same amount, converted by molar mass. Activity calls are given as the source filed them. The calls are words filed in the database; no cut-off is given here. Bounds are passed on as bounds.

Chain of DNA gyrase subunit B (Mycobacterium smegmatis) (P0C559 2-675 limits assumed): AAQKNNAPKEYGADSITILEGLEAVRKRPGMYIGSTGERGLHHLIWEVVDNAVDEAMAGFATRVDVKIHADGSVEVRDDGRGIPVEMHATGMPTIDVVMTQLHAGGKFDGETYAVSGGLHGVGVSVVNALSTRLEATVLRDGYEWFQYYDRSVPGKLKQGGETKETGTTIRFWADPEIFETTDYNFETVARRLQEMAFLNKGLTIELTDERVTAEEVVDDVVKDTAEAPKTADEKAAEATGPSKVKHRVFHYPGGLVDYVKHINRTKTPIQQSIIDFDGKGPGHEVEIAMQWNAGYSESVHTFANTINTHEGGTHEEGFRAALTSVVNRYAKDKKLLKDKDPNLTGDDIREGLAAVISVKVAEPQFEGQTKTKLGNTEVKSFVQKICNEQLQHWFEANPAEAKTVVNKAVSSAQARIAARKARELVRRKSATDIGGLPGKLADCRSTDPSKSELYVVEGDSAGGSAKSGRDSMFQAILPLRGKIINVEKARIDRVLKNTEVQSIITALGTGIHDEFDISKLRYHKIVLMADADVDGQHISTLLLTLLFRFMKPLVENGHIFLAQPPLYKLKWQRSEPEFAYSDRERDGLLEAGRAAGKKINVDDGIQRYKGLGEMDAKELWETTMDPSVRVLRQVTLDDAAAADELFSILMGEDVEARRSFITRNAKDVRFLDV
Chain of DNA gyrase subunit A/DNA gyrase subunit B (P9WG45 whole entry): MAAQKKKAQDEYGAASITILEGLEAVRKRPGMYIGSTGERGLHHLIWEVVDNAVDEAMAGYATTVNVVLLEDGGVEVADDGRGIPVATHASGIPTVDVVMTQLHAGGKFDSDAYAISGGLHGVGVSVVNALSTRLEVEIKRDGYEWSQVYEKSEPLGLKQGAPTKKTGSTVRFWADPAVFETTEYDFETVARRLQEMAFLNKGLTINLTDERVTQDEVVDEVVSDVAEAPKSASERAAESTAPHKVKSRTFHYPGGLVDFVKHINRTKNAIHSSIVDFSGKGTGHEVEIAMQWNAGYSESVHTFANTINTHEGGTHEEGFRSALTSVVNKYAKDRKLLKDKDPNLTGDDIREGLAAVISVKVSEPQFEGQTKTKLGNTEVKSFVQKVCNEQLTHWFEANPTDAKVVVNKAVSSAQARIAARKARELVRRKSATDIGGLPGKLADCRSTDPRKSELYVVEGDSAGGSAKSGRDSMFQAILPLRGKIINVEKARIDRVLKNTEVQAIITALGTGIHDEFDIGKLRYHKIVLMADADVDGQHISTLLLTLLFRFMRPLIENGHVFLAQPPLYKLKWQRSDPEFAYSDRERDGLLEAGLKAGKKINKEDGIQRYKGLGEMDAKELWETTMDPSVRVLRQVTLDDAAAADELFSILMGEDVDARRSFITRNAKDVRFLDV
Chain of DNA gyrase subunit A/DNA gyrase subunit B (P9WG47 whole entry): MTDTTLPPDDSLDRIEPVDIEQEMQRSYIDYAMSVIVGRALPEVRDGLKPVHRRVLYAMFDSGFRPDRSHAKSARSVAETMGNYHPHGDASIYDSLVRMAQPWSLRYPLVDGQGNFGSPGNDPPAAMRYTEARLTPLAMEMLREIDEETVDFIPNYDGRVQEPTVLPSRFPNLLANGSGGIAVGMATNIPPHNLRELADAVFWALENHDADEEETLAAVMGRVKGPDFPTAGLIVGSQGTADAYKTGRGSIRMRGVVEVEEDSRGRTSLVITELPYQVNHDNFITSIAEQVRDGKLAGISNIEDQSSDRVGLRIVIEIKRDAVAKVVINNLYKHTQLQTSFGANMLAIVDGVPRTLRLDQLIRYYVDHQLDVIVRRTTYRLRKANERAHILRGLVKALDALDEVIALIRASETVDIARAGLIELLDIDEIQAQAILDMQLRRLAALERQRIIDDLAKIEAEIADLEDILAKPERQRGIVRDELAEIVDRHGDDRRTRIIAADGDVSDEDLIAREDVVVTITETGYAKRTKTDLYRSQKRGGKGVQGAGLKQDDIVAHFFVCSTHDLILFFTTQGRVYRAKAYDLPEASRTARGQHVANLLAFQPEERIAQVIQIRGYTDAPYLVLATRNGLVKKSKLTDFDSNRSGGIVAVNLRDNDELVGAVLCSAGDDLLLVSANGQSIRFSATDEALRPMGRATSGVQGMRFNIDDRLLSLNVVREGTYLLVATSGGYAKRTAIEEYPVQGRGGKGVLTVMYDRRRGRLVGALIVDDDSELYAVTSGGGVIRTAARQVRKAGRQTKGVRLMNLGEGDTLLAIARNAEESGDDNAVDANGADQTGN
Chain of DNA gyrase (Staphylococcus aureus) (P0A0K8 2-644 limits assumed): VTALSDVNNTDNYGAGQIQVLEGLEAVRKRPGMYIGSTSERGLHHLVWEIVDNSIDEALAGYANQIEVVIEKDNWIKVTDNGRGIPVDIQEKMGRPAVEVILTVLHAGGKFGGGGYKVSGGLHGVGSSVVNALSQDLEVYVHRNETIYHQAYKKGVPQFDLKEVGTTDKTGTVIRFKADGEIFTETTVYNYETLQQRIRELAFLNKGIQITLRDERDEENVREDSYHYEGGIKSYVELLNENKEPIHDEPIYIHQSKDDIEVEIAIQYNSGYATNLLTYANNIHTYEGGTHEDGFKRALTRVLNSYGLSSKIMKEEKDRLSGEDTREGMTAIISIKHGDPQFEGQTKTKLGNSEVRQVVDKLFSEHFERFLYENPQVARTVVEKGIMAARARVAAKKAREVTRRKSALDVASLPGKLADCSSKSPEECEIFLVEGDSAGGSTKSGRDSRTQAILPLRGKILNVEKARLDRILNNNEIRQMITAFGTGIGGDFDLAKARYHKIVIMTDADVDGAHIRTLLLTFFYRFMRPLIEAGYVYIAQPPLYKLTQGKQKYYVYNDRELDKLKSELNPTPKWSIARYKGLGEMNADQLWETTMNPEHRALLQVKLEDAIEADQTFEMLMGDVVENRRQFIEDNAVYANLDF
Chain of DNA gyrase (Staphylococcus aureus) (P20831 whole entry partner): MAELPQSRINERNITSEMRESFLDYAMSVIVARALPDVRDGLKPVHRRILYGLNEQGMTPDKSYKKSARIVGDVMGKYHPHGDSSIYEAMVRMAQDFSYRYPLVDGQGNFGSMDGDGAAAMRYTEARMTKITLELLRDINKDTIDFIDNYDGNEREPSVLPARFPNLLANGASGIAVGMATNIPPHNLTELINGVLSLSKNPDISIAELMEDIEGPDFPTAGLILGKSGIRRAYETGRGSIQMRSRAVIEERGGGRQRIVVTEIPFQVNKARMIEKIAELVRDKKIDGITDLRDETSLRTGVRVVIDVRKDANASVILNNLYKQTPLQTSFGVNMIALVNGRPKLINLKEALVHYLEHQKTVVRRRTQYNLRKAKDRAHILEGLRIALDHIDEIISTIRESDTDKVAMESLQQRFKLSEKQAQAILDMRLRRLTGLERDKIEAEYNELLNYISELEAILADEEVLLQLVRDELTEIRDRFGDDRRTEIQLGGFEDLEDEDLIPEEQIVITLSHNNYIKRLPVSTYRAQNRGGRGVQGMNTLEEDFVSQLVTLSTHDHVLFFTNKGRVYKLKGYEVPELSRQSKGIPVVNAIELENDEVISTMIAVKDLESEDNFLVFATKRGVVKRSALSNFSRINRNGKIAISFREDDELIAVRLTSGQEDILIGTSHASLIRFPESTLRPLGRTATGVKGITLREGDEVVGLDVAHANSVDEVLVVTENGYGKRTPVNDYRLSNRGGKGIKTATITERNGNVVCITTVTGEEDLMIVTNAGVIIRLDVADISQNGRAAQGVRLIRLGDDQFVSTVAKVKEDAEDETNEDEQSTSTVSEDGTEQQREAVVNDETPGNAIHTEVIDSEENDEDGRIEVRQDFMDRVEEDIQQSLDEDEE

The term inhibition denotes the drop in the measured response relative to a control, in per cent. The term MIC denotes the lowest concentration found to suppress growth. The term IC50 denotes the midpoint of a concentration-inhibition curve. Consider `Cc1ccc(S(=O)(=O)Nc2ccc(Nc3c4ccccc4nc4ccc(C)cc34)cc2)cc1`, for which the inhibition entry (in data set [1]; in the data set with Escherichia coli; in data set [4]; in data set [6]; in data set [7]) was “inactive” in each case. The molecule further came in with an MIC in data set [2] of 27.6 µM (≈ 12.5 µg/mL). Besides, the inhibition at 72 h, 50 µM in data set [3] came to 27.8%. In addition, the IC50 in data set [5] stood at 9.8 µM.
With `Cc1ccc(NC(=S)Nc2ccc(Nc3c4ccccc4nc4ccc(C)cc34)cc2)cc1`, the inhibition entry (in data set [1]; in the data set with Escherichia coli; in data set [4]; in data set [6]; in data set [7]) was “inactive” each time. For the same molecule, inhibition of growth in data set [2] (MIC) required 55.7 µM (≈ 25 µg/mL). In addition, in data set [3], the inhibition at 72 h, 50 µM was 35%. In addition, the half-inhibitory concentration (IC50) in data set [5] worked out at 26.9 µM.
On to `S=C(Nc1ccc(Cl)cc1)Nc1ccc(Nc2c3ccccc3nc3ccccc23)cc1`, for which the inhibition entry (in data set [1]; in the data set with Escherichia coli; in data set [4]; in data set [6]; in data set [7]) was “inactive” in each case. 13.7 µM (≈ 6.25 µg/mL) was the least that counted as inhibitory in data set [2] (MIC). In addition, the inhibition at 72 h, 50 µM in data set [3] is 12.5%. Further, in data set [5], the IC50 worked out at 8.4 µM.
As for `O=S(=O)(Nc1ccc(Nc2c3ccccc3nc3ccccc23)cc1)c1ccccc1`, the inhibition entry (in data set [1]; with Escherichia coli; in data set [4]; in data set [6]; in data set [7]) was “inactive” each time. In addition, the minimum inhibitory concentration (MIC) in data set [2] was determined as 14.7 µM (≈ 6.25 µg/mL). The inhibition at 72 h, 50 µM in data set [3] was determined as 42.1%. For the same molecule, the IC50 in data set [5] was 15.1 µM.
Turning to `O=C(Nc1ccc(Nc2c3ccccc3nc3ccc(Cl)cc23)cc1)Nc1ccc([N+](=O)[O-])cc1`, the inhibition entry (in data set [1]; in the data set on Escherichia coli; in data set [4]; in data set [6]; in data set [7]) was “inactive” in each case. This molecule also gave an MIC in data set [2] of 6.46 µM (≈ 3.13 µg/mL). In data set [3], the inhibition at 72 h, 50 µM was found to be 45.9%. In addition, the IC50 in data set [5] stood at 7.3 µM.
`Cc1ccc(NC(=S)Nc2ccc(Nc3c4ccccc4nc4ccccc34)cc2)cc1`: the inhibition entry (in data set [1]; with Escherichia coli; in data set [4]; in data set [6]; in data set [7]) was “inactive” throughout. The minimal inhibitory concentration (MIC) in data set [2] was greater than 57.5 µM. Besides, the inhibition at 72 h, 50 µM in data set [3] is 27.4%. The IC50 in data set [5] was 31.1 µM.
As to `S=C(Nc1ccccc1)Nc1ccc(Nc2c3ccccc3nc3ccccc23)cc1`, the inhibition result (in data set [1]; in the data set with Escherichia coli; in data set [4]; in data set [6]; in data set [7]) was “inactive” each time. The lowest concentration to inhibit growth in data set [2] (MIC) was 14.9 µM (≈ 6.25 µg/mL). Further, the inhibition at 72 h, 50 µM in data set [3] is 29.2%. The IC50 in data set [5] was 8.2 µM.
In the case of `Cc1ccc2nc3ccccc3c(Nc3ccc(NC(=S)Nc4ccc([N+](=O)[O-])cc4)cc3)c2c1`, the inhibition result (in data set [1]; in the data set on Escherichia coli; in data set [4]; in data set [6]; in data set [7]) was “inactive” in each case. Besides, the minimum inhibitory concentration (MIC) in data set [2] was greater than 52.1 µM. Moreover, in data set [3], the inhibition at 72 h, 50 µM was found to be 28.8%. Further, in data set [5], the concentration for half-maximal inhibition (IC50) turned out to be 24.8 µM.
As for `O=S(=O)(Nc1ccc(Nc2c3ccccc3nc3ccc(Cl)cc23)cc1)c1ccccc1`, the inhibition result (in data set [1]; with Escherichia coli; in data set [4]; in data set [6]; in data set [7]) was “inactive” throughout. The molecule further yielded an MIC in data set [2] of 27.2 µM (≈ 12.5 µg/mL). In data set [3], the inhibition at 72 h, 50 µM stood at 14.5%. Further, the 50% inhibitory concentration (IC50) in data set [5] came out at 9.2 µM.
For the molecule `Cc1ccc2nc3ccccc3c(Nc3ccc(NC(=O)Nc4ccccc4)cc3)c2c1`, the inhibition entry (in data set [1]; in the data set on Escherichia coli; in data set [4]; in data set [6]; in data set [7]) was “inactive” throughout. This molecule registered an MIC in data set [2] of 29.9 µM (≈ 12.5 µg/mL). Moreover, in data set [3], the inhibition at 72 h, 50 µM came out at 24.8%. The IC50 in data set [5] is 22.1 µM.
Take `O=C(Nc1ccccc1)Nc1ccc(Nc2c3ccccc3nc3ccccc23)cc1`: the inhibition entry (in data set [1]; with Escherichia coli; in data set [4]; in data set [6]; in data set [7]) was “inactive” in each case. For the same molecule, the MIC in data set [2] was greater than 61.8 µM. Also, the inhibition at 72 h, 50 µM in data set [3] is 30.4%. In data set [5], the IC50 was found to be 32.6 µM.
Turning to `Cc1ccc2nc3ccccc3c(Nc3ccc(NS(=O)(=O)c4ccccc4)cc3)c2c1`, the inhibition result (in data set [1]; in the data set on Escherichia coli; in data set [4]; in data set [6]; in data set [7]) was “inactive” in each case. 28.4 µM (≈ 12.5 µg/mL) was the least that counted as inhibitory in data set [2] (MIC). Also, the inhibition at 72 h, 50 µM in data set [3] came out at 39.6%. The IC50 in data set [5] was 5.86 µM.
Consider `O=C(Nc1ccc(Cl)cc1)Nc1ccc(Nc2c3ccccc3nc3ccc(Cl)cc23)cc1`, for which the inhibition entry (in data set [1]; in the data set on Escherichia coli; in data set [4]; in data set [6]; in data set [7]) was “inactive” each time. Besides, the minimum inhibitory concentration (MIC) in data set [2] came out at 13.2 µM (≈ 6.25 µg/mL). The inhibition at 72 h, 50 µM in data set [3] came out at 17.1%. The IC50 in data set [5] amounted to 11.8 µM.
On to `COc1c(N2C[C@@H]3CCCN[C@@H]3C2)c(F)cc2c(=O)c(C(=O)O)cn(C3CC3)c12` [MOXIFLOXACIN], for which the MIC in data set [2] turned out to be 1.26 µM (≈ 0.506 µg/mL). In addition, the inhibition at 72 h, 50 µM in data set [3] stood at 1.26%.
Turning to `O=C(Nc1ccccc1)Nc1ccc(Nc2c3ccccc3nc3ccc(Cl)cc23)cc1`, the inhibition result (in data set [1]; in the data set with Escherichia coli; in data set [4]; in data set [6]; in data set [7]) was “inactive” in each case. Also, the MIC in data set [2] turned out to be 28.5 µM (≈ 12.5 µg/mL). The inhibition at 72 h, 50 µM in data set [3] was determined as 27.7%. For the same molecule, the IC50 in data set [5] stood at 23.6 µM.
Take `Cc1ccc2nc3ccccc3c(Nc3ccc(NC(=O)Nc4ccc(Cl)cc4)cc3)c2c1`: the inhibition result (in data set [1]; in the data set on Escherichia coli; in data set [4]; in data set [6]; in data set [7]) was “inactive” in each case. In addition, in data set [2], the lowest concentration to inhibit growth (MIC) was 27.6 µM (≈ 12.5 µg/mL). Besides, the inhibition at 72 h, 50 µM in data set [3] was determined as 25.9%. In data set [5], the IC50 was 11.4 µM.
`NNC(=O)c1ccncc1` [ISONIAZID]: 0.66 µM (≈ 0.0905 µg/mL) was the least that counted as inhibitory in data set [2] (MIC). Also, the IC50 in data set [5] was greater than 50 µM.
The like results for `CO[C@H]1/C=C/O[C@@]2(C)Oc3c(C)c(O)c4c(O)c(c(/C=N/N5CCN(C)CC5)c(O)c4c3C2=O)NC(=O)/C(C)=C\C=C\[C@H](C)[C@H](O)[C@@H](C)[C@@H](O)[C@@H](C)[C@H](OC(C)=O)[C@@H]1C` [RIFAMPIN] were, in that order, 0.23 µM (≈ 0.189 µg/mL) and greater than 50 µM.
Consider `CO[C@@H]1[C@@H](OC(N)=O)[C@@H](O)[C@H](Oc2ccc3c(O)c(NC(=O)c4ccc(O)c(CC=C(C)C)c4)c(=O)oc3c2C)OC1(C)C` [NOVOBIOCIN], for which the minimum inhibitory concentration (MIC) in data set [2] was greater than 50 µM.
